A selection: hits, their analogues and other compounds. The true share with any hit is near 1.9%.
PHOSPHO1 inh: blocks human PHOSPHO1 phosphatase activity; Q8TCT1; recombinant PHOSPHO1, absorbance phosphatase assay; inhibition, % at 13.3 µM; 290,000 tested, 1.1% active; in the data active = inhibition above about 60%
Target sequence (Q8TCT1 whole entry, looked up): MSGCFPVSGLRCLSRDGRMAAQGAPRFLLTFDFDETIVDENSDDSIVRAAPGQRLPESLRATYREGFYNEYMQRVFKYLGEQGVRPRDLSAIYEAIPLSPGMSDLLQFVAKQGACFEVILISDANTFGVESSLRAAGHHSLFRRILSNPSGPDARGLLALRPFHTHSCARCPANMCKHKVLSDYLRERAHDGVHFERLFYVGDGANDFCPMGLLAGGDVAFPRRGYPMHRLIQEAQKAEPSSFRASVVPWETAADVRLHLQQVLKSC
UBC13 polyUb: blocks human UBC13 polyubiquitin chain formation. TR-FRET. inhibition, % at 20 µM. P61088. 330,000 tested, 0.47% active; in the data active = inhibition above about 45%, passing the limit was not always enough
Target sequence (P61088 whole entry, looked up): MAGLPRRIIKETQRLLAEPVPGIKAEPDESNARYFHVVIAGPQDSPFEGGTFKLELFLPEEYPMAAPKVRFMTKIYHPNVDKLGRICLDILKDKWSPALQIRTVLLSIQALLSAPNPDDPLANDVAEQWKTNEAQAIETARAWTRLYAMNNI
proCasp3 act: activates human procaspase-3; P42574; recombinant procaspase-3 D3A, Ac-DEVD-pNA absorbance 405 nm; activation, % at 8.5 µM; 330,000 tested, 0.11% active; AID 463141;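 active = activation above the mean of all tested compounds plus 3 SD, cut at about 21% in these data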;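 note: 0% = DMSO alone and 100% = DMSO wells spiked with extra 5 µM PC-3 D3A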
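Technique: 405 nm absorbance of p-nitroaniline, reads at 0 and 120 min; Test system: Procaspase-3 D3A mutant; Incubation: 1 h enzyme-compound preincubation, then 2 h substrate reaction, 25 °C; Repeats: singlicate, each compound tested once; Benchmarks: low control DMSO wells, high control DMSO plus 5 µM PC-3 D3A.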
IDE cell inh: cellular human IDE inhibition; 320,000 tested, 0.41% active; P14735; AID 434962; inhibition, % at 5.59 µM; HEK cells, FAbetaB cleavage, fluorescence polarization;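 active = percent inhibition above the average of all tested compounds plus 3 SD, set per screening campaign, cut at about 16% in these data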;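 note: IDE supplied by intact live HEK cells; FP after avidin binding of uncleaved biotin substrate so inhibition keeps polarization high; 0% = DMSO wells and 100% = 60 µM reference IDE inhibitor Ii1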
IDE cell activ: activators of human insulin-degrading enzyme in cells | HEK cells, FAbeta-B cleavage, fluorescence polarization; 0% vehicle, 100% cell-free pure enzyme wells | activation, % at 5.96 µM | 340,000 tested, 0.073% active | AID 493087;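 active = activation above the mean of all tested compounds plus 3 SD, set per screening campaign, cut at about 17% in these data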
procasp7 counter: counter-screen: procaspase-7 (human) activation | 330,000 tested, 0.093% active | activation, % at 8.5 µM | P55210 | recombinant procaspase-7, Ac-DEVD-pNA absorbance 405 nm; D23A/D198A/D206A triple mutant, cannot self-cleave; scale: DMSO 0, 5 µM enzyme 100;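 active = percent activation above the screen-wide mean plus 3 SD, cut at about 25% in these data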
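Replicates: singlicate. Assay system: Procaspase-7 triple mutant (PC-7 D3A). Signal: 405 nm absorbance of p-nitroaniline. Times: 1 h preincubation, 2 h reaction. Buffer or medium: Zinc-free HEPES pH 7.4 with 300 mM NaCl, 0.01% Triton X-100. Also added: DEVD-pNA substrate. Benchmarks: DMSO wells as 0%, DMSO with 5 µM added PC-7 as 100%.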
IDE cell inh cf: confirmation of human insulin-degrading enzyme inhibitors in cells. HEK cells, FAbetaB cleavage, fluorescence polarization. 1,200 tested, 51% active. AID 435028. shares compounds with IDE cell inh. inhibition, % at 5.59 µM;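 active = mean inhibition across triplicate wells above the cutoff set by the earlier primary insulin-degrading enzyme screen, cut at about 16% in these data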;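 note: 0% = DMSO wells and 100% = 60 µM reference IDE inhibitor Ii1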
HEK cytotox: counter-screen for IDE inhibitors: cytotoxicity in HEK cells | HEK293 cytotoxicity, ATP luminescence | 1,200 tested, 28% active | shares compounds with IDE cell inh | AID 449730 | inhibition, % at 5.59 µM; in the data active = inhibition above about 22%;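 note: 0% = vehicle wells and 100% = reference cytotoxic drug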
An asterisk follows results filed as active.

Screening O=C(/C=C/c1ccc(Cl)cc1)NC(=S)Nc1ccc(NC(=O)c2ccco2)cc1 returned PHOSPHO1 inh -1, proCasp3 act -1, IDE cell inh 43*, IDE cell activ -20, procasp7 counter 1, IDE cell inh cf 17* and HEK cytotox 77*.
`COC(=O)c1sc(=S)n(-c2ccccc2OC)c1N` gave PHOSPHO1 inh -122, UBC13 polyUb 3, proCasp3 act 8, IDE cell inh 4, IDE cell activ 5 and procasp7 counter 1.
Screening CN(C)CCCN(C(=O)CCS(=O)(=O)c1ccccc1)c1nc2cc3c(cc2s1)OCO3 returned PHOSPHO1 inh 32, UBC13 polyUb 12, proCasp3 act -5, IDE cell inh -1, IDE cell activ 0 and procasp7 counter -6.
For COc1ccccc1C(=O)NC(C)c1cccc2ccccc12 (stereo unspecified) the results were PHOSPHO1 inh 30, UBC13 polyUb 6, proCasp3 act -4, IDE cell inh 2, IDE cell activ 1 and procasp7 counter 2.
COc1ccc(C(=O)N/N=C/c2sc3ccccc3c2O)cc1 was read as PHOSPHO1 inh -12, proCasp3 act -15, IDE cell inh 17*, IDE cell activ -27, procasp7 counter 4, IDE cell inh cf 33* and HEK cytotox 87*.
For COc1cc(/C=C2\SC(=S)N(CC(=O)O)C2=O)ccc1OC(=O)c1ccco1 the results were PHOSPHO1 inh 35, UBC13 polyUb -16, proCasp3 act -6, IDE cell inh 24*, IDE cell activ -31, procasp7 counter -15, IDE cell inh cf 107* and HEK cytotox 5.
Screening CC1(C)CC(NCCN2CCN(C3=CC(=C(C#N)C#N)CC(C)(C)C3)CC2)=CC(=C(C#N)C#N)C1 returned PHOSPHO1 inh -53, UBC13 polyUb 0, proCasp3 act 4, IDE cell inh 4, IDE cell activ 1 and procasp7 counter 9.
CCN(Cc1nc2ccccc2c(=O)[nH]1)C(=O)c1cccc(S(=O)(=O)N2CCc3ccccc32)c1 was read as UBC13 polyUb 4, proCasp3 act 4, IDE cell inh 4, IDE cell activ 4 and procasp7 counter 1.
CCC(C)n1c(SCC(=O)NC2CCS(=O)(=O)C2)nc2ccccc2c1=O (stereo unspecified) was read as UBC13 polyUb -12, proCasp3 act -5, IDE cell inh 1, IDE cell activ 0 and procasp7 counter 6.
`CC(C)C[C@H]1CNC(=S)N1CC1CCCN1C[C@H](CC(C)C)N1C[C@H](Cc2ccccc2)N(CC2CCCCCC2)C1=S` (stereo partly specified) gave IDE cell activ -1.
Screening Cc1ccc(-c2cc(C(=O)Nc3ccc(S(=O)(=O)Nc4ncccn4)cc3)[nH]n2)c(O)c1C returned PHOSPHO1 inh 3, UBC13 polyUb 6, proCasp3 act 5, IDE cell inh 31*, IDE cell activ -26, procasp7 counter 10, IDE cell inh cf 20* and HEK cytotox 10.
Screening CCOc1cccc(C(=O)Nc2nc(-c3ccc(S(=O)(=O)N4CCOCC4)cc3)cs2)c1 returned PHOSPHO1 inh -11, UBC13 polyUb 1, proCasp3 act 2, IDE cell inh 23*, IDE cell activ -16, procasp7 counter -2, IDE cell inh cf 9 and HEK cytotox 38*.
For CCOC(=O)/C(=C\C=C1/Sc2ccccc2N1CC)C(C)=O the results were PHOSPHO1 inh -15, proCasp3 act -23, IDE cell inh 123*, IDE cell activ -103, procasp7 counter -26, IDE cell inh cf 156* and HEK cytotox 23*.
`COc1cc(/C=C(/C#N)c2nc3ccccc3[nH]2)ccc1OCC(=O)Nc1ccccc1C` gave PHOSPHO1 inh 42, UBC13 polyUb -21, proCasp3 act 5, IDE cell inh 3, IDE cell activ 5 and procasp7 counter 2.
`CC(=Nc1ccc(Br)cc1)c1sc2ccccc2c1O` gave PHOSPHO1 inh 4, UBC13 polyUb 7, proCasp3 act -10, IDE cell inh 20*, IDE cell activ -57, procasp7 counter -7, IDE cell inh cf 54* and HEK cytotox 15.
CCc1c(C#N)c(SCc2c(C)noc2C)nc2c1C(=O)CC(C)(C)C2 was read as PHOSPHO1 inh -8, UBC13 polyUb 0, proCasp3 act 0, IDE cell inh 18*, IDE cell activ -12, procasp7 counter -6, IDE cell inh cf 1 and HEK cytotox 32*.
Screening CN1/C(=C/C=C(C#N)C#N)C(C)(C)c2ccccc21 returned PHOSPHO1 inh 4, UBC13 polyUb -17, proCasp3 act 0, IDE cell inh -5, IDE cell activ -3 and procasp7 counter -3.
Screening CCOc1ccc2nc(NC(=O)Cn3cnc4c3c(=O)n(C)c(=O)n4C)sc2c1 returned PHOSPHO1 inh 21, UBC13 polyUb 20, proCasp3 act 1, IDE cell inh 19*, IDE cell activ -18, procasp7 counter 1, IDE cell inh cf -2 and HEK cytotox 10.
`N#C/C(=C/c1ccc(O)c(O)c1)C(=O)NCc1ccc(Cl)cc1` gave PHOSPHO1 inh 9, UBC13 polyUb -34, proCasp3 act -28, IDE cell inh 24*, IDE cell activ -32, procasp7 counter -30, IDE cell inh cf 33* and HEK cytotox 9.
Cc1ccc2nc3c(c(N)c2c1)CCN3C was read as PHOSPHO1 inh 23, UBC13 polyUb 0, proCasp3 act 0, IDE cell inh 2, IDE cell activ 4 and procasp7 counter -13.
Screening C/C(CC(=O)Nc1ccc(F)cc1F)=N\NC(=O)C(=O)N1CCCCC1 returned PHOSPHO1 inh 17, UBC13 polyUb 1, proCasp3 act -3, IDE cell inh 4 and procasp7 counter -12.
For COc1cccc2sc(Nc3nc(-c4cc5ccccc5oc4=O)cs3)nc12 the results were PHOSPHO1 inh -53, proCasp3 act -12, IDE cell inh 5, IDE cell activ -3 and procasp7 counter -1.
For CC(=O)N1c2ccc(S(=O)(=O)N3CCC(C(=O)N4CCN(c5ccc(Cl)cc5)CC4)CC3)cc2CC1C (stereo unspecified) the results were PHOSPHO1 inh 53, UBC13 polyUb 6, proCasp3 act -4, IDE cell inh 20*, IDE cell activ -22, procasp7 counter -2, IDE cell inh cf 10 and HEK cytotox 38*.
Screening Cc1cc(C)n2nc(SC(C)C(=O)NC3CCCCC3C)nc2n1 (stereo unspecified) returned UBC13 polyUb -3, proCasp3 act 2, IDE cell inh -4, IDE cell activ 0 and procasp7 counter 8.
